Reference: ChEMBL document CHEMBL4765307, “Design, synthesis and biological activity of novel 2,3,4,5-tetra-substituted thiophene derivatives as PI3Kα inhibitors with potent antitumor activity” (Eur J Med Chem, 2020)

Experiments:
[1] = Half life in human liver microsomes at 1 uM by LC-MS/MS analysis; type: ADME, Microsome
Procedure, shortened: (§1)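 Compound 1 µM with human or rat microsomes 0.5 mg/mL, preincubated 10 min at 37 °C in 100 mM potassium phosphate pH 7.4, 10 mM MgCl2; started with NADPH, sampled 0–60 min, quenched with cold acetonitrile, LC–MS/MS. A parallel no-NADPH control was run.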

[2] = target: T1, CYP1A2 (Homo sapiens, UniProt P05177); test: Inhibition of CYP1A2 in human liver microsomes using phenacetin as substrate at 10 uM preincubated for 10 mins followed by incubation with NADPH for 10 mins by LC- MS/MS analysis; type: ADME; conditions: probe phenacetin, time 20 min
T1 sequence (P05177 whole entry): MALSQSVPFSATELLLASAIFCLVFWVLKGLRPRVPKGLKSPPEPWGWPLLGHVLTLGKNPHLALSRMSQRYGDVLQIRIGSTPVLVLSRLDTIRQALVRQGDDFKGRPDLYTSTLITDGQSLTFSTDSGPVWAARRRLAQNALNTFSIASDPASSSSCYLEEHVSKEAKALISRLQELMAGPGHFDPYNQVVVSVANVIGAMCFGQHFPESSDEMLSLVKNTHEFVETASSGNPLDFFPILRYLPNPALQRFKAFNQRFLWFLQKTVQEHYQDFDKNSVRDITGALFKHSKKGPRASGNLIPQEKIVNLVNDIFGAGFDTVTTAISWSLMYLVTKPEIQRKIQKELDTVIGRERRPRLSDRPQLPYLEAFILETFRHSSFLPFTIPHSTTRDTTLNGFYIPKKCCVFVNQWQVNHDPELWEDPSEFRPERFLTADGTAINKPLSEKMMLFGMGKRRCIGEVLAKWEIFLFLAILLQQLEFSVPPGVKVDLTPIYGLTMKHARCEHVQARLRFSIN
Procedure, shortened: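 Human liver microsomes 0.25 mg/mL with probe substrate (CYP1A2 10 µM phenacetin; CYP2D6 5 µM dextromethorphan; CYP3A4 2 µM midazolam), test compound 10 µM; 10 min preincubation at 37 °C, NADPH added (final 10 mM), 10 min at 37 °C; stopped with cold acetonitrile containing internal standards; LC-MS/MS.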

[3] = target: PI3K p110 beta/p85 alpha (Homo sapiens, UniProt P42338); test: Inhibition of N-terminal His6-tagged human recombinant full length PI3Kbeta co-expressed with human recombinant full length P85alpha in baculovirus infected Sf21 cells using PIP2 peptide as substrate incubated for 1 hr in presence ATP by ADP-Glo Kinase Assay
PI3K p110 beta/p85 alpha, sequence (P27986 whole entry): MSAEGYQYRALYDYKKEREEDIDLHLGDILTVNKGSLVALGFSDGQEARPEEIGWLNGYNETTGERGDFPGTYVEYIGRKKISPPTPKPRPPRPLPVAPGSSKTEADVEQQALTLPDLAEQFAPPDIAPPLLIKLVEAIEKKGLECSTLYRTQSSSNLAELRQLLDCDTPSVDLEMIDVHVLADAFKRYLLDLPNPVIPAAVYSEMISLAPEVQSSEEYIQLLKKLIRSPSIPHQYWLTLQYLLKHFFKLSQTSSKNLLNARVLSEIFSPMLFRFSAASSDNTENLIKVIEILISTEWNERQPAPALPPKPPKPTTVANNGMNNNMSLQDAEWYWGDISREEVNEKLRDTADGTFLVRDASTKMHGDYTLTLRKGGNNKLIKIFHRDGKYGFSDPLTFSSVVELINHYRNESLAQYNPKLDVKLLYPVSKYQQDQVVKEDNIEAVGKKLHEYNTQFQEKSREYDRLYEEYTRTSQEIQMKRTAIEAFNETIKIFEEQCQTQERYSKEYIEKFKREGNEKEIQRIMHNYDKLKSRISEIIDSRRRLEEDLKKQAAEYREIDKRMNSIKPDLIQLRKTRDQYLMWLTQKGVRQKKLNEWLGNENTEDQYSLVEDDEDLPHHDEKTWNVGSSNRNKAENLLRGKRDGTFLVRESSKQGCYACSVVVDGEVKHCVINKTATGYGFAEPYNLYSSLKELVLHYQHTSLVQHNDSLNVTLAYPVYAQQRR
PI3K p110 beta/p85 alpha, sequence (P42338 whole entry): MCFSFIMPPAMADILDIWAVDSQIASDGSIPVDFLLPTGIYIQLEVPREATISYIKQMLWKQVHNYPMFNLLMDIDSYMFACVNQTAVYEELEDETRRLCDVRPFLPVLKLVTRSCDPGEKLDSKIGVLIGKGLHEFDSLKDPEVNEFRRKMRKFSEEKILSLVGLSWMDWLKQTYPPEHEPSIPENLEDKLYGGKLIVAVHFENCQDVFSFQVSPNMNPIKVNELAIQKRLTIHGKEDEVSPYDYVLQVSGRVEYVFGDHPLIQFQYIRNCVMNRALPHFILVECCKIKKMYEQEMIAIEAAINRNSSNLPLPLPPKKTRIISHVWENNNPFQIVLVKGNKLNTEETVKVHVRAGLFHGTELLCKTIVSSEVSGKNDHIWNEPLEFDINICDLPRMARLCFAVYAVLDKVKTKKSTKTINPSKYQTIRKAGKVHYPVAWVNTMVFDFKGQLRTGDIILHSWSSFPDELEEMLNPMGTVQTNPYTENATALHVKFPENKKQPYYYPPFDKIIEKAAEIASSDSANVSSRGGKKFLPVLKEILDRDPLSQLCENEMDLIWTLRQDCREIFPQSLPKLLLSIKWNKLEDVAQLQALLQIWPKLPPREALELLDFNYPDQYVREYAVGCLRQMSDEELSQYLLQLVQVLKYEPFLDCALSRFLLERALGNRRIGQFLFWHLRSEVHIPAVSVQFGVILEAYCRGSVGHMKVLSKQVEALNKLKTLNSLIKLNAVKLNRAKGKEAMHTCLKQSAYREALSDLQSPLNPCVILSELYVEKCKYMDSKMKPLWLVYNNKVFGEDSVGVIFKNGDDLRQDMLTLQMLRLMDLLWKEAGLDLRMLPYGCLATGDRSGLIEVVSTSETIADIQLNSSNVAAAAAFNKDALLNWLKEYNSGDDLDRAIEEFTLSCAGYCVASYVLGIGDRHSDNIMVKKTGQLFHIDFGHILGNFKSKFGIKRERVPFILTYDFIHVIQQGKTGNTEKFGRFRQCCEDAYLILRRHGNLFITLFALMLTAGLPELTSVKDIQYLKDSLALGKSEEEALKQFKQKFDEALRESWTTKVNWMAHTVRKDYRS
Procedure, shortened: (§2)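 ADP-Glo reagent 1 for 40 min, then reagent 2 with 60 min equilibration before reading. IC50 taken from inhibition curves; average of at least two runs.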

[4] = Half life in Sprague-Dawley rat at 5 mg/kg, iv measured after 24 hrs by LC-MS/MS analysis; type: ADME, organism-based; conditions: in vivo
Procedure, shortened: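 Male SD rats (n=6), single 5 mg/kg intravenous dose; heparinised blood at 0.083–24 h, centrifuged at 4 °C; plasma quantified by LC–MS/MS; noncompartmental parameters.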

[5] = Apparent permeability across apical to basolateral side in human Caco2 cells at 2 uM incubated for 2 hrs by LC-MS/MS analysis; type: ADME, cell-based; conditions: Caco-2
Procedure, shortened: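 Caco-2 monolayers grown 21–28 days; compound 2 µM both directions in duplicate, DMSO <1%; 2 h at 37 °C, 5% CO2 without shaking. Donor and receiver levels by LC/MS/MS; integrity by lucifer yellow. Papp = (dCr/dt)×Vr/(A×C0); efflux ratio = Papp(B-A)/Papp(A-B).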

[6] = Metabolic stability in human liver microsomes assessed as parent compound remaining at 1 uM preincubated for 10 mins followed by incubation in phosphate buffer at pH 7.4 for 60 mins by LC-MS/MS analysis; type: ADME, Microsome; conditions: time 70 min, read-out: Stabilty; procedure, shortened: as §1
[7] = Half life in rat liver microsomes at 1 uM by LC-MS/MS analysis; type: ADME, Microsome; procedure, shortened: as §1
[8] = target: Phosphatidylinositol 4,5-bisphosphate 3-kinase catalytic subunit gamma isoform (Homo sapiens, UniProt P48736); test: Inhibition of GST-tagged human recombinant PI3Kgamma catalytic domain (468 to 1203 residues) expressed in insect cells using PIP2 peptide as substrate incubated for 1 hr in presence ATP by ADP-Glo Kinase Assay; procedure, shortened: as §2
Phosphatidylinositol 4,5-bisphosphate 3-kinase catalytic subunit gamma isoform, sequence (P48736 whole entry, the tested form may be a part, canonical isoform): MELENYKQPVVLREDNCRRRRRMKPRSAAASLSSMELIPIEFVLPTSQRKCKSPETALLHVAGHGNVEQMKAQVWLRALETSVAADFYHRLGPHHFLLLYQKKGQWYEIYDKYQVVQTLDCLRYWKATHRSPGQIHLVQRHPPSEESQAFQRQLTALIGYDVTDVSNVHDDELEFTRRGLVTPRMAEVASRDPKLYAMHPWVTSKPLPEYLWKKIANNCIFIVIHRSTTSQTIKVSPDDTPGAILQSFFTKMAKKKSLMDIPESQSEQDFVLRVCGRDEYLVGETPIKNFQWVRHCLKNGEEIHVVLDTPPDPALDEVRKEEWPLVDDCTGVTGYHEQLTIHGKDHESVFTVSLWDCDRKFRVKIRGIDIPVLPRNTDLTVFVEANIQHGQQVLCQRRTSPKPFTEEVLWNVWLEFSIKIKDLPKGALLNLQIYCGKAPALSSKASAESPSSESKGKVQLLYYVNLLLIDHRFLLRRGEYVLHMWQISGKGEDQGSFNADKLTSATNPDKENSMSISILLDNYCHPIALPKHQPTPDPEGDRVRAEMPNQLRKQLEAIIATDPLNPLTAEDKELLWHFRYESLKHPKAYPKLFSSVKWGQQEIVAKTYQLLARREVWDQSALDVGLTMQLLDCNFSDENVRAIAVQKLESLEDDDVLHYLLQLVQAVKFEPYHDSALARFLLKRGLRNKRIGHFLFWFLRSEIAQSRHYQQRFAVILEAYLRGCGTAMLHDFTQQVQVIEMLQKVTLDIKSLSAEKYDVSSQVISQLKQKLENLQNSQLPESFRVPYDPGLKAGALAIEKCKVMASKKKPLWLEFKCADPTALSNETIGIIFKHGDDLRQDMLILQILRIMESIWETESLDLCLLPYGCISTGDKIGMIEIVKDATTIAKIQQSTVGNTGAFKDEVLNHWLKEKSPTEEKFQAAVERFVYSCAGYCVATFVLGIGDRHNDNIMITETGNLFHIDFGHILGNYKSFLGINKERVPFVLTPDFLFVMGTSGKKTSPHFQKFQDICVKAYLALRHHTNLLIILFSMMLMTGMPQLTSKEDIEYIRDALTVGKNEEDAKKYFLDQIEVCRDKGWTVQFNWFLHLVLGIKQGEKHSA

[9] = target: Voltage-gated inwardly rectifying potassium channel KCNH2 (Homo sapiens, UniProt Q12809); test: Inhibition of human ERG expressed in CHO cells assessed as inhibition of channel tail current at holding potential of -80 mV by Qpatch assay; type: cell-based
Voltage-gated inwardly rectifying potassium channel KCNH2, sequence (Q12809 whole entry, the tested form may be a part): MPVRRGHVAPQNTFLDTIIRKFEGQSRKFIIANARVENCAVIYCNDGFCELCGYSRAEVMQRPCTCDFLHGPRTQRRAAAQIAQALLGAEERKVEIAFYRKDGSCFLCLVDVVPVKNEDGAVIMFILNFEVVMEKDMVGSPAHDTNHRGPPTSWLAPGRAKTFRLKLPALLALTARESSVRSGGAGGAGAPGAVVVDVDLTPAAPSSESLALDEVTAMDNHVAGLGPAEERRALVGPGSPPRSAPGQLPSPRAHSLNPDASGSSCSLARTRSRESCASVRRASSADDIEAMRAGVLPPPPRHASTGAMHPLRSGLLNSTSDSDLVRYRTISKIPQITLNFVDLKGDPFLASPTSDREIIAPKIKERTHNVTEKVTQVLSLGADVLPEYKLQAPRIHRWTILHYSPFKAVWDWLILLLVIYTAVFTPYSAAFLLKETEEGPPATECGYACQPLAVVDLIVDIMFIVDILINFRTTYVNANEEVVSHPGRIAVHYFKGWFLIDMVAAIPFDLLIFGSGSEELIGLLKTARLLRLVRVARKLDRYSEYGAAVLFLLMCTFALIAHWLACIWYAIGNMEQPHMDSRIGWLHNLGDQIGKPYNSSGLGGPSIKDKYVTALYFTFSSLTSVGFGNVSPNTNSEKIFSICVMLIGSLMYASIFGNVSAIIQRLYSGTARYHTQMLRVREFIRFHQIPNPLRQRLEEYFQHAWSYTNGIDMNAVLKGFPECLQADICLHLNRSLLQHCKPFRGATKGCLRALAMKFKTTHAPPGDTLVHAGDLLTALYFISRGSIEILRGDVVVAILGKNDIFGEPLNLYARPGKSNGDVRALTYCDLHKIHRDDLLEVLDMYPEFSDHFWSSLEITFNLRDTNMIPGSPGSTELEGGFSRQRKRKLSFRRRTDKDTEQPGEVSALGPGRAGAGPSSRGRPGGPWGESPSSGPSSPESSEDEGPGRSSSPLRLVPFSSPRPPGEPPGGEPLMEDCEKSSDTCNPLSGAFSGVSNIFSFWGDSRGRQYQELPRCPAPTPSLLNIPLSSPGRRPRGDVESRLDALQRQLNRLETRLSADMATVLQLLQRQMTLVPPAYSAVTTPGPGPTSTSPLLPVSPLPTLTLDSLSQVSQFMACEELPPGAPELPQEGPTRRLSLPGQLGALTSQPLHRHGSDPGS
Procedure, shortened: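 CHO cells stably expressing hERG, QPatch in single-hole mode at room temperature, held at […]; each concentration superfused to steady-state block (three superimposable traces), washout between concentrations; cisapride as quality control.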

[10] = target: Phosphatidylinositol 4,5-bisphosphate 3-kinase catalytic subunit alpha isoform (Homo sapiens) (UniProt P42336); test: Inhibition of PI3Kalpha in human T47D cells assessed as inhibition of insulin-stimulated Akt phosphorylation at Ser473 residue at 1 uM preincubated for 2 hrs followed by incubation with insulin for 2 hrs by western blot analysis relative to control; type: cell-based; conditions: time 4.0 hrs
Phosphatidylinositol 4,5-bisphosphate 3-kinase catalytic subunit alpha isoform (Homo sapiens), sequence (P42336 whole entry, canonical isoform): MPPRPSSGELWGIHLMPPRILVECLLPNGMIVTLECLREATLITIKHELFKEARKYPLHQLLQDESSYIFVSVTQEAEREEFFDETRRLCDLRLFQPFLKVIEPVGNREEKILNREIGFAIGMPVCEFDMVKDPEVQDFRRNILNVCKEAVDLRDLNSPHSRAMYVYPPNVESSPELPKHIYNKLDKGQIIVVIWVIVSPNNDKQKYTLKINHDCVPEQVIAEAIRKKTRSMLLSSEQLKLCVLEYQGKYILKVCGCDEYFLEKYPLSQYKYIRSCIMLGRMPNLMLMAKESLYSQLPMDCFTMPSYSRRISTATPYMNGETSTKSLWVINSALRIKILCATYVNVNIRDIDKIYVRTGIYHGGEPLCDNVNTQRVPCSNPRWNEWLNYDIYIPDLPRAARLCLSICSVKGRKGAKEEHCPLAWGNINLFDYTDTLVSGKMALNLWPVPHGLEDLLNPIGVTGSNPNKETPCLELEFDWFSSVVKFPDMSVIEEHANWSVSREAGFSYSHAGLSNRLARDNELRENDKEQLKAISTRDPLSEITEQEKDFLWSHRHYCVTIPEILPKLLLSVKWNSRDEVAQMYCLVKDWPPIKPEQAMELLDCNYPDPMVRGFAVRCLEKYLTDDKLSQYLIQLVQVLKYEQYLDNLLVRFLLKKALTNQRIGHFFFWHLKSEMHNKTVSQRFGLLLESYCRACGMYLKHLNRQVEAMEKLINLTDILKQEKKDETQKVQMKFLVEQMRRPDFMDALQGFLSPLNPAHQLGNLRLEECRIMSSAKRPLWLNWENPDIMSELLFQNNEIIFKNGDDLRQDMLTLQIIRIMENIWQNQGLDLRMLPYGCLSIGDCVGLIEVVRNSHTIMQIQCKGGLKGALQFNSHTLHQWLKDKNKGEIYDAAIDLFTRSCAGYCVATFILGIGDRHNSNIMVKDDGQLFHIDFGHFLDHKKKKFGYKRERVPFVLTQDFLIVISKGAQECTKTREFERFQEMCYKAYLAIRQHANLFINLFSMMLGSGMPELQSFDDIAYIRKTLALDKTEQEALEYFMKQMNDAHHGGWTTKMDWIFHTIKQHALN
Procedure, shortened: (§3)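 T47D cells given compound at 37 °C for 2 h, then stimulated with 1 µg/mL insulin for 2 h; lysed in RIPA with protease/phosphatase inhibitors and 1 mM PMSF; BCA-normalised SDS-PAGE, PVDF blot probed overnight at 4 °C for total Akt and pAkt Ser473, infrared secondary detection.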

[11] = target: Phosphatidylinositol 4,5-bisphosphate 3-kinase catalytic subunit alpha isoform (Homo sapiens) (UniProt P42336); test: Inhibition of PI3Kalpha in human T47D cells assessed as inhibition of insulin-stimulated Akt phosphorylation at Ser473 residue preincubated for 2 hrs followed by incubation with insulin for 2 hrs by western blot analysis relative to control; type: cell-based; conditions: dose 0.1-3 µM, time 4.0 hrs; procedure, shortened: as §3

`N#Cc1c(N2CCOCC2)sc(-c2nc[nH]n2)c1-c1ccc(NC(=O)Nc2ccccc2Cl)cc1` showed a half-life at 1 µM [1] of 58.3 min, an inhibition at 10 min, 10 µM [2] of 27.8% and an IC50 [3] of 108 nM. It also gave a Ki [3] of 89 nM, a half-life [4] of 119 min and a Papp A→B at 2 h, 2 µM [5] of 7.8 ×10⁻⁶ cm/s. The remaining at 1 h, 1 µM [6] was 47.8%, the half-life at 1 µM [7] was 44.7 min and the IC50 [8] was 258 nM. The Ki [8] was 193 nM, the IC50 [9] was greater than 30000 nM and the inhibition [10] was 78%. The inhibition [11] was “Dose-dependent effect”.
